{"data": "Experimental data pooled from the literature", "action": "inhibitor", "CDK5 with p25": "Cyclin-dependent kinase 5, with p25 (CDK5, Homo sapiens, UniProt Q00535)", "CDK5 with p35": "Cyclin-dependent kinase 5, with p35 (CDK5, Homo sapiens, UniProt Q00535)", "CDK5": "Cyclin-dependent kinase 5 (CDK5, Homo sapiens, UniProt Q00535)", "note": "Protocols differ between the studies behind these lines."}
{"SMILES": "Cc1ccc(Nc2nccc(N(C)c3ccc4c(C)n(C)nc4c3)n2)cc1S(N)(=O)=O", "target": "CDK5 with p25", "assay": "enzyme activity", "setting": "10 µM", "inhibition": "44%"}
{"SMILES": "COc1cc(-c2cc(-c3ccc(N4CCNCC4)cc3)cnc2C)cc(OC)c1OC", "target": "CDK5 with p25", "assay": "enzyme activity", "setting": "1 µM", "inhibition": "3%"}
{"SMILES": "CNCc1ccc(-c2cc(-c3nc(-c4ccc(S(=O)(=O)C(C)C)cc4)cnc3N)on2)cc1", "target": "CDK5 with p35", "assay": "enzyme activity", "setting": "0.4 µM", "inhibition": "0%"}
{"SMILES": "COc1cc2ncnc(Nc3ccc(Oc4ccccc4)cc3C)c2cc1OC", "target": "CDK5 with p25", "assay": "enzyme activity", "setting": "1 µM", "inhibition": "7%"}
{"SMILES": "CN(C)C1CCN(CC#Cc2nn(C3CCCC3)c3nc(NCc4ccccc4)ncc23)C1 (stereo not drawn)", "target": "CDK5 with p25", "assay": "enzyme activity, FRET", "setting": "0.1 µM", "inhibition": "1%"}
{"SMILES": "COc1cc2ncnc(Nc3ccc(Oc4ccccc4)c(C)c3C)c2cc1OC", "target": "CDK5 with p35", "assay": "enzyme activity", "setting": "1 µM", "inhibition": "-1%"}
{"SMILES": "CCN1CCN(Cc2ccc(NC(=O)c3ccc(C)c(Oc4ccnc5[nH]ccc45)c3)cc2C(F)(F)F)CC1", "target": "CDK5", "assay": "target engagement in cells, chemoproteomics", "test system": "Huh-7", "setting": "10 µM", "inhibition": "-42.6%"}
{"SMILES": "CCOc1cc(-c2nncn2C)ccc1Nc1ncc2cc(C)nc(NCC(C)(C)C)c2n1", "target": "CDK5 with p25", "assay": "enzyme activity, FRET", "setting": "1 µM", "inhibition": "49%"}
{"SMILES": "CN1CC(Oc2cnc(C#N)cc2-c2ccn3nc(NC(=O)C4CC4)cc3c2)C1", "target": "CDK5 with p35", "assay": "enzyme activity", "setting": "1 µM", "inhibition": "12%"}
{"SMILES": "CC[C@H](C)[C@H](NC(=O)[C@H](CCC(N)=O)NC(=O)[C@H](CC(C)C)NC(=O)[C@H](CCSC)NC(=O)[C@H](CCCCN)NC(=O)[C@H](CO)NC(=O)[C@H](CO)NC(=O)[C@H](CCSC)NC(=O)[C@H](CC(C)C)NC(=O)[C@H](CC(N)=O)NC(=O)[C@@H](NC(=O)[C@@H](NC(=O)[C@H](CO)NC(=O)[C@H](CC(C)C)NC(=O)[C@H](CS)NC(=O)[C@H](CCCNC(=N)N)NC(=O)[C@H](CC(=O)O)NC(=O)[C@H](Cc1c[nH]c2ccccc12)NC(=O)[C@H](Cc1ccccc1)NC(=O)[C@H](C)NC(=O)[C@H](CCC(=O)O)NC(=O)[C@@H](N)CCCCN)C(C)C)[C@@H](C)CC)C(=O)N[C@@H](CC(N)=O)C(=O)N[C@@H](C)C(=O)O", "target": "CDK5 with p25", "assay": "enzyme activity, radiometric", "setting": "10 µM", "inhibition": "13%"}
{"SMILES": "Nc1nc(Nc2ccc(S(N)(=O)=O)cc2)sc1C(=O)c1ccccc1[N+](=O)[O-]", "target": "CDK5", "assay": "enzyme activity", "setting": "0.1 µM", "inhibition": "95 to 96%"}
{"SMILES": "Cc1ccc(-n2nc(C(C)(C)C)cc2NC(=O)Nc2ccc(OCCN3CCOCC3)c3ccccc23)cc1", "target": "CDK5 with p35", "assay": "enzyme activity", "setting": "10 µM", "inhibition": "-26%"}
